Reference: ChEMBL document CHEMBL1938334, “Quinoline tricyclic derivatives. Design, synthesis and evaluation of the antiviral activity of three new classes of RNA-dependent RNA polymerase inhibitors” (Bioorg Med Chem, 2011)

Key:
[1] = Cytotoxicity against human MT4 cells after 96 hrs by MTT assay; format: cell-based
Outline: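 Exponentially growing MT-4 cells seeded at 1×10^5 cells/mL in RPMI-1640 with 10% FBS, penicillin and streptomycin. Incubated with serial compound dilutions at 37 °C, 5% CO2 for 96 h; viability by MTT. CC50 by linear regression relative to untreated controls; mean of three independent determinations.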

[2] = tested on: Human immunodeficiency virus 1; experiment: Antiviral activity against HIV1 3B infected in human MT4 cells assessed as inhibition of virus-induced cytopathogenicity after 4 days by MTT assay; format: functional, organism-based; conditions: Human immunodeficiency virus 1, 3B, MT4, 96 h
Outline: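 MT-4 cells (1×10^4 per well) were infected with HIV-1 IIIB at 100 CCID50, m.o.i. 0.01, together with serial compound dilutions. Viability was read by MTT after 4 days at 37 °C. EC50 was taken by linear regression versus untreated controls. Mean of three determinations.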

[3] = Cytotoxicity against MDBK cells after 48 to 96 hrs by MTT assay; format: cell-based, Bos taurus; conditions: cattle
Outline: (§1)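 MDBK seeded at 6×10^5 and BHK at 1×10^6 cells/mL in MEM-Earle's with L-glutamine, 1 mM pyruvate, kanamycin, plus 10% horse serum (MDBK) or 10% FBS (BHK). Cells were grown at 37 °C, 5% CO2 with serial compound dilutions (DMSO stocks diluted in medium). Viability by MTT after 48–96 h. CC50 was taken by linear regression versus untreated controls; three independent determinations.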

[4] = Antiviral activity against Bovine viral diarrhea virus 1-NADL infected in MDBK cells assessed as inhibition of virus-induced cytopathogenicity after 3 to 4 days by MTT assay; format: functional, cell-based; conditions: Bovine viral diarrhea virus isolates and strains
Outline: (§2)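 Host cells were seeded in 96-well plates at 3×10^4 cells/well (MDBK) or 5×10^4 cells/well (BHK-21) and grown to confluent monolayers overnight. They were infected at m.o.i. 0.01 in maintenance MEM with 0.5% inactivated FBS. Serial compound dilutions were added after 1 h. Viability was read by MTT after 3–4 days at 37 °C. EC50 was taken by linear regression against untreated controls. Mean of three determinations.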

[5] = Cytotoxicity against BHK21 cells after 48 to 96 hrs by MTT assay; format: cell-based, Mesocricetus auratus, BHK-21; conditions: hamster; outline: as §1
Yellow fever virus = experiment: Antiviral activity against Yellow fever virus 17D Stamaril Pasteur J07B01 infected in hamster BHK21 cells assessed as inhibition of virus-induced cytopathogenicity after 3 to 4 days by MTT assay; format: functional, cell-based; conditions: Stamaril Pasteur J07B01, BHK-21; outline: as §2
Reovirus sp. = experiment: Antiviral activity against Reovirus type-1 3651 infected in hamster BHK21 cells assessed as inhibition of virus-induced cytopathogenicity after 3 to 4 days by MTT assay; format: functional, organism-based; conditions: Reovirus sp., 3651, BHK-21; outline: as §2
[6] = Cytotoxicity against african green monkey Vero 76 cells after 48 to 96 hrs by crystal violet staining; format: cell-based; conditions: chlorocebus sabaeus
Outline: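 Vero-76 cells were seeded at 4×10^5 cells/mL in D-MEM with L-glutamine, kanamycin and 10% FBS, then exposed to serial compound dilutions at 37 °C, 5% CO2 for 48–96 h. Viability was read by crystal violet staining. 50% cytotoxic concentration by linear regression relative to untreated controls; mean of three independent determinations.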

Coxsackievirus B5 = experiment: Antiviral activity against Human coxsackievirus B5 Ohio-1 infected in african green monkey Vero 76 cells assessed as reduction of virus-induced plaque formation after 3 days using crystal violet staining; format: functional, organism-based; conditions: Enterovirus B, Ohio-1, Vero, 72 h
Poliovirus 1 = experiment: Antiviral activity against Human poliovirus 1 strain Sabin Chat infected in african green monkey Vero 76 cells assessed as virus-induced reduction of plaque formation after 2 days using crystal violet staining; format: functional, cell-based; conditions: Enterovirus C, 48 h
Human orthopneumovirus = experiment: Antiviral activity against Human respiratory syncytial virus A2 infected in african green monkey Vero 76 cells assessed as reduction of virus-induced plaque formation after 5 days using crystal violet staining; format: functional, organism-based; conditions: 120 h
[7] = tested on: Vesicular stomatitis Indiana virus; experiment: Antiviral activity against clinical isolate Vesicular stomatitis Indiana virus infected in african green monkey Vero 76 cells assessed as reduction of virus-induced plaque formation after 2 days using crystal violet staining; format: functional, organism-based; conditions: 48 h
[8] = Antiviral activity against Vaccinia virus Lister Elstree infected in african green monkey Vero 76 cells assessed as reduction of virus-induced plaque formation after 3 days using crystal violet staining; format: functional, cell-based; conditions: 72 h
Human alphaherpesvirus 1 = experiment: Antiviral activity against Human herpesvirus 1 strain KOS infected in african green monkey Vero 76 cells assessed as reduction of virus-induced plaque formation after 3 days using crystal violet staining; format: functional, organism-based; conditions: Human alphaherpesvirus 1, KOS, 72 h

SMILES	CC50 at 96 h [1] [µM]	EC50 [2] [µM]	CC50 [3] [µM]	EC50 [4] [µM]	CC50 [5] [µM]	EC50 (Yellow fever virus) [µM]	EC50 (Reovirus sp.) [µM]	CC50 [6] [µM]	EC50 (Coxsackievirus B5) [µM]	EC50 (Poliovirus 1) [µM]	EC50 (Human orthopneumovirus) [µM]	EC50 [7] [µM]	EC50 [8] [µM]	EC50 (Human alphaherpesvirus 1) [µM]
O=C(CCl)Cn1nnc2cc3cccnc3c(Cl)c21	23	> 23	21	> 21	65	> 65	> 65	> 100	> 100	> 100	> 100	> 100	> 100	> 100
Clc1c2ncccc2cc2nn[nH]c12	> 100	> 100	> 100	> 100	> 100	> 100	> 100	> 100	> 100	> 100	> 100	> 100	> 100	> 100
Oc1ccnc2c(Cl)c3[nH]nnc3cc12	> 100	> 100	> 100	> 100	> 100	> 100	≥ 100	> 100	> 100	> 100	> 100	> 100	> 100	> 100
[O-][n+]1n[nH]c2c(Cl)c3nccc(O)c3cc21	> 100	> 100	> 100	> 100	> 100	> 100	> 100	> 100	> 100	> 100	> 100	> 100	> 100	
O=[N+]([O-])c1c2cccnc2c(Cl)c2[nH]nnc12	> 100	> 100	> 100	23	> 100	> 100	> 100	> 100	> 100	> 100	> 100	> 100	> 100	> 100
O=[N+]([O-])c1c2cccnc2c(Cl)c2[nH]n[n+]([O-])c12	> 100	> 100	> 100	> 100	> 100	> 100		> 100	> 100	> 100	> 100	> 100	> 100	
N#CCn1nnc2c(Cl)c3ncccc3cc21	62	> 62	> 100	23	> 100	> 100	> 100	> 100	> 100	> 100	> 100	> 100	> 100	51
N#CCn1nnc2cc3cccnc3c(Cl)c21	100	> 100	> 100	100	> 100	> 100	> 100	> 100	> 100	> 100	> 100	> 100	> 100	> 100
CC(=O)n1nnc2c(Cl)c3ncccc3cc21	46	> 46	30	> 30	72	> 72		> 100	> 100	> 100	> 100	> 100	> 100	> 100
O=C(CCl)Cn1nnc2c(Cl)c3ncccc3cc21	21	> 21	53	> 53	85	> 85	> 85	> 100	> 100	> 100	> 100	> 100	> 100	> 100
c1cnc2cc3[nH]cnc3cc2c1	> 100	> 100	> 100	> 100	> 100	> 100	> 100	> 100	> 100	> 100		> 100	> 100	> 100
Clc1c2ncccc2cc2nc[nH]c12	> 100	> 100	> 100	> 100	> 100	> 100	> 100	> 100	> 100	> 100		> 100	> 100	> 100
